Consider 48 sequences from the EternaBench riboswitch data.

The test system of this data set is MS2 coat protein. The experiment in a line: apparent Kd, MS2 coat protein; higher = weaker binding; RNA-MaP array; FMN 200 µM where present. Put shortly: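 Designs on Illumina sequencing-chip clusters, transcribed by stalled E. coli RNA polymerase, were exposed to SNAP-549-labelled MS2 coat protein in doubling steps from 0.7 or 1.5 nM up to 3 µM, without and then with constant ligand. The buffer held 100 mM Tris-HCl pH 7.5, 80 mM KCl, 4 mM MgCl2, BSA, DTT, yeast tRNA and Tween-20. Apparent Kd values are medians of filtered per-cluster binding-curve fits to green signal normalised to red-channel RNA signal and control-cluster median Fmax.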

[1] abbreviates: designed as: ON switch for flavin mononucleotide, no ligand.
The mark [2] stands for this setting: ligand present: flavin mononucleotide, designed as: ON switch for flavin mononucleotide.
The mark [3] stands for this setting: designed as: OFF switch for flavin mononucleotide, no ligand.
Setting [4] is: ligand present: flavin mononucleotide, designed as: OFF switch for flavin mononucleotide.

Take “UUGCCUGCGUGUCGCCGGUUUGGACAGGAUAUCCACAUGAGGAUCACCCAUGUCUAACAAAAUACGGAGAAGGGUCCUAGCGGU”: the “apparent Kd” value is 39 nM under setting [1] and 6.55 nM under setting [2].
Consider “UUUUAACAUGAGGAUCACCCAUGUGAGGAUAUCGAAAUUUAUAUUUAUAUUUAUAUAACGAGAAGGCACAUUUU”, for which the “apparent Kd” value reads like this: under setting [3], 72.4 nM; under setting [4], 87.6 nM.
Turning to “ACCUCACAUGAGGAUCACCCAUGUUAGGAUAUCUCGGUGCCCUGCAGGCAGUGGCACCAGAGAAGGAACGUGCA”, the “apparent Kd” value runs as follows: under setting [3], 19.2 nM; under setting [4], 24.2 nM.
Taken in the same sequence, the figures for “AACAGCUCGUCAGGAUAUAUUUUCCUUUUAUGUAUUUAUGUACAUGAGGAUCACCCAUGUUGUUUGUAGAAGGGACGAGCUGAA” were 27.5 nM and 35.7 nM.
Taken in the same sequence, the figures for “AUAUCGUUAUCAGGAUAUGGACAGGCCUGUCCGUAUUGAGACAGUAACAUGAGGAUCACCCAUGUCCAGAAGGGAUCGAUGUAU” were 54.2 nM and 48.6 nM.
Taken in the same sequence, the figures for “AAAUAAACUACCAAGAUAUCCUCACAUGAGGAUCACCCAUGUCAGGAUAUUUGUCCUAAAAGGACAGAGAAGGGACGUGGUAGA” were 6.24 nM and 14.8 nM.
As for “GCCUCAUCCGUCAGGAUAUACAGCCGCUCCCUGUUGUAGAAGGGACAUGAGGAUCACCCAUGUACGUACCACCC”, the “apparent Kd” value runs as follows: under setting [3], 53.6 nM; under setting [4], 117 nM.
“ACGGAACAUGAGGAUCACCCAUGUAUCUGAGAUAAGCUCUCGCAGGAUAUUGAGAGAAGCCUAUUCGAGAAGGGUGACAGCAAA”: the “apparent Kd” value is, setting by setting: under setting [1], 90.1 nM; under setting [2], 30.1 nM.
Taken in the same sequence, the figures for “AUAUUUGUGUAGAAGGUACGUGAUUAGUUAUAGUAAGGAUAUACUGACAUGAGGAUCACCCAUGUAUAAAUGGUUAAAUGUUCU” were 27.9 nM and 20 nM.
With “GGGCUCGGAGGAUAUACAAUGGGCCCGGGAAACCGGGCCCUACAUGAGGAUCACCCAUGUAGAAGGUCGGGUCU”, the “apparent Kd” value is, setting by setting: under setting [3], 15.5 nM; under setting [4], 24.1 nM.
Taken in the same sequence, the figures for “GCAGCGUAUGUAGGAUAUCGGUCAGUUUCUGAUCGAGAAGGACAUGAGGAUCACCCAUGUAAAUUACCGACAUUGUCGGGCUGC” were 6.5 nM and 8.25 nM.
Taken in the same sequence, the figures for “AAUUAACAUGAGGAUCACCCAUGUGAGGAUAUGGUAUUAUUUGGACAGUUAUGAUAUACCAGAAGGCACAAAUA” were 32.6 nM and 45.9 nM.
Taken in the same sequence, the figures for “GCCGAUUAAGUCAGGAUAUACCUAUGGAUACAUAGGUAGAAGGGACAUGAGGAUCACCCAUGUUCCUCUACGGC” were 12.9 nM and 25.8 nM.
Take “GUAGGGUCAGGAUAUACUGGCUGAGGGAUGUAUUGUAGUUGGUAGAAGGGACAUGAGGAUCACCCAUGUAAGUA”: the “apparent Kd” value turned out to be 35.4 nM under setting [3] and 34 nM under setting [4].
Taken in the same sequence, the figures for “AAGGUACGAGGAUAUACAUAGAUACAGACACAUGUGCAUGUACAUGAGGAUCACCCAUGUAGAAGGCGUAUAUA” were 30.2 nM and 110 nM.
Taken in the same sequence, the figures for “AAUUGACACGUAGGAUAUCGAACUAUUUUAACACGAGAAGGACGUACAUGAGGAUCACCCAUGUUUAAUGGUGUAGAUAAGUUG” were 70.9 nM and 188 nM.
Turning to “AUAAAACAUGAGGAUCACCCAUGUCAACAAAGUCGAGGAUAUGGGUAAAUAAAAUAAGAACCAGAAGGCGAAUAAU”, the “apparent Kd” value came out at 597 nM under setting [1] and 132 nM under setting [2].
Taken in the same sequence, the figures for “GUAGCAUUCUGAGGAUAUCCAUACCGGAAACGGACAUGAGGAUCACCCAUGUGGCGAAAGCCUUGGGAGAAGGCAGUAUGCUAC” were 4.87 nM and 4.34 nM.
“UGCACCAACGAGAAGGCACAGAUCCAGCUCUUGACAUGAGGAUCACCCAUGUGAGGAUAUCGUAGGUGCGCAUUGGGACAAUCU”: the “apparent Kd” value was found to be 11.9 nM under setting [3] and 103 nM under setting [4].
Taken in the same sequence, the figures for “AUAGGGCUACACUGAAAGACACAUGAGGAUCACCCAUGUGAGAGAAGGGCUUCUGGAGGGCUGAGGUAGGAUAUUUCACCUGGG” were 18.6 nM and 22.6 nM.
Taken in the same sequence, the figures for “CUUUUGUGAGGAUAUCAGUAGUAAUAAAAUAAAAUUACUACUGAGAAGGCACAUGAGGAUCACCCAUGUUCCUC” were 40 nM and 182 nM.
Consider “GGUGCUGUGUAGAAGGCAGAUCUGAUUCAGAUCUGAGGAUAUACAUGAGGAUCACCCAUGUUAAGCACCAGCACGAGAGUGCAA”, for which the “apparent Kd” value is, setting by setting: under setting [3], 5.8 nM; under setting [4], 8.54 nM.
Regarding “AAACACGGACAUGAGGAUCACCCAUGUGGCGAUAGCCUUGGGAGAAGGUAUAAAUAAAAUAAUAAUUAGGAUAUUCAUACCGUG”, the “apparent Kd” value reads like this: under setting [1], 275 nM; under setting [2], 108 nM.
Regarding “AGGGUGGGCUCAGGAUAUCAGGAAGAGAUGUGGACAUGAGGAUCACCCAUGUACCAGUGUUGUUAUGAGAAGGGAGAUACUGUA”, the “apparent Kd” value was 52.3 nM under setting [1] and 28.8 nM under setting [2].
Consider “GCGGUACAUGAGGAUCACCCAUGUCAGGAUAUCCGCUGUUUGUUAAUAAGCAGGCGGUGGAGAAGGGACUUCGC”, for which the “apparent Kd” value runs as follows: under setting [3], 32 nM; under setting [4], 33.1 nM.
Taken in the same sequence, the figures for “CCGGAAAUGGAGGAUAUAGGAGUCGAUAGACACCUAGAAGGUCAUACAUGAGGAUCACCCAUGUGUCCUACCGG” were 17.2 nM and 19.1 nM.
“GGCCGAAUGGUCUAGGUGCACUUACAUGAGGAUCACCCAUGUCAGGAUAUCUUACGGGUCUCGUAAGAGAAGGGACAUCGCUAU”: the “apparent Kd” value runs as follows: under setting [3], 52.2 nM; under setting [4], 215 nM.
As for “GGAUAGGACAGAGGAUAUACGUGCUAGAGAUACUAGCAAAAUUUCCUCACAUGAGGAUCACCCAUGUAGAAGGGUGUCCUAUCG”, the “apparent Kd” value is, setting by setting: under setting [3], 12.9 nM; under setting [4], 12.7 nM.
Consider “CUCUUACAUGAGGAUCACCCAUGUGAGGAUAUAGCGGCCUGAUGAGGGAUCAACAUCGCUAGAAGGUACUUGGG”, for which the “apparent Kd” value by setting is: under setting [3], 101 nM; under setting [4], 106 nM.
Consider “AAGUCAGCAGGAUAUGCGAUGGUGUACUAGGUAGUUUGCCCACAUGAGGAUCACCCAUGUAGAAGGGCUGGCUA”, for which the “apparent Kd” value by setting is: under setting [3], 14.7 nM; under setting [4], 21.4 nM.
Regarding “AAAAGACAUGAGGAUCACCCAUGUCAAGACGUGGGAGGAUAUGUAUGGAAACCAGACUGUACAGAAGGCCUCUGUC”, the “apparent Kd” value under setting [1] was 57 nM and the “apparent Kd” value under setting [2] was determined as 70.5 nM.
In the case of “AUUCAGUCAGGAUAUCGUUAAUUUAAUUGUUUGUUUUAGUUCGAGAAGGGACAUGAGGAUCACCCAUGUACUUU”, the “apparent Kd” value amounted to 20.2 nM under setting [3] and 19.3 nM under setting [4].
Taken in the same sequence, the figures for “UUAUGCUGAGAGAAGGUUCAAACUACAUAUUGCACACAUGAGGAUCACCCAUGUUGGUGAAUAAGAAAGGAUAUUUUACUGUAU” were 20.1 nM and 16.9 nM.
Taken in the same sequence, the figures for “CGUUCUAGAGGAUAUACAGCUUAUGUACGGCGAUCUGGACAACAUGAGGAUCACCCAUGUAGAAGGCUAAGCAC” were 36.4 nM and 69 nM.
Taken in the same sequence, the figures for “GGUGCGAUGUAGAAGGCAGAUCUGAUUCAGAUCUGAGGAUAUACAUGAGGAUCACCCAUGUAAAGGCACCGCACGAGAGUGCAA” were 7.12 nM and 11.3 nM.
For the sequence “CCUUUGAAGAUCCUAAAUUUCGACAUGAGGAUCACCCAUGUGCAGGAUAUCGUGCCAGUGAUGUACGAGAAGGGCAGACUCUGC”, the “apparent Kd” value is, setting by setting: under setting [3], 54.3 nM; under setting [4], 58 nM.
In the case of “CUUCUGUCAGGAUAUGCGAAUCACCACUAGGUCAGUGGUGAGCAGAAGGGACAUGAGGAUCACCCAUGUAAAGU”, the “apparent Kd” value by setting is: under setting [3], 37 nM; under setting [4], 166 nM.
Taken in the same sequence, the figures for “UCCUUGUCCUGAGGAUAUCCGAGGUUCCCAAAAGGAGAAGGCAGGACAUGAGGAUCACCCAUGUACCCAGAAAACGUGCAGAGU” were 122 nM and 25 nM.
Taken in the same sequence, the figures for “ACCAAUGCAGGAUAUACAUGAGGAUCACCCAUGUAUAACCUACAUAGGUGAUCAUCAUGUAGAAGGGCAUUGGA” were 14.6 nM and 15.1 nM.
In the case of “AAUUUACAGGGAGGAUAUACAUGAGGAUCACCCAUGUAAUCAUAUGAUAUUUUUUUUGUAUGAGUGUAGAAGGCCCAAAUAACA”, the “apparent Kd” value is 9.27 nM under setting [3] and 11.4 nM under setting [4].
Taken in the same sequence, the figures for “CAUUUCAUGUCAGGAUAUCCGCGCAGCUUCACGCACGAUAUAAGGGAGCUUGGAGAAGGGACAUGAGGAUCACCCAUGUGCCUC” were 10.9 nM and 26 nM.
As to “ACAAGUUUGUAGAAGGACGACUAAUUUGUAUUCGUAGGAUAUACUAUUUACAUGAGGAUCACCCAUGUUUUUAUGGAACAAUGU”, the “apparent Kd” value was 11.9 nM under setting [3] and 16.2 nM under setting [4].
On to “GUCAGCUCGUCAGGAUAUACGUCACUGCGUCAGCAGUGUGGUAAGAUCACAUGAGGAUCACCCAUGUAGAAGGGACGAGCUGAU”, for which the “apparent Kd” value came to 14.1 nM under setting [3] and 291 nM under setting [4].
Taken in the same sequence, the figures for “GCAUGCUAUGUCAGGAUAUACCUCUGGAUACAUAGGUAGAAGGGACAUGAGGAUCACCCAUGUCCUCAUCAUGC” were 12.4 nM and 23.8 nM.
Taken in the same sequence, the figures for “UGUCCAUAGCAGAAGGACAUGUAUAACCAUGAAAACAUGAGGAUCACCCAUGUAGGAUAUGCUAUGGACUAAGAGCGAAAGCUC” were 8.57 nM and 68.8 nM.
Taken in the same sequence, the figures for “UUAAAUCAUGUAGGAUAUGCAUGGCGAAGCUACGCAGAAGGACAUGAGGAUCACCCAUGUGCUAGCGUCUGAGAACAGAUGCAA” were 42 nM and 235 nM.
For the sequence “AAUUCACAUGAGGAUCACCCAUGUGAGGAUAUGGAUUCGCUGGCCGUAGCCAGUGGAUCCAGAAGGCGCAUGAU”, the “apparent Kd” value is, setting by setting: under setting [3], 29.2 nM; under setting [4], 35.6 nM.
For the sequence “GUAGCAUACGGAGGAUAUGUAGGAUCCACAUGAGGAUCACCCAUGUUAAGGACAGAAGGCCGUAUGCUACAAGAGCGAAAGCUC”, the “apparent Kd” value stood at 10.6 nM under setting [1] and 12.3 nM under setting [2].
